pEC50, pIC50: −log10 of the molar value. Active and inactive are the calls of the source. No cut-off for these calls is given here.
Legend:
[1] = system: Homo sapiens; test: Cardiovascular toxicity in Hepatitis C virus genotype 1 infected human assessed as mild bradycardia at 120 mg, po by electrocardiography; format: organism-based; details: in vivo
[2] = Binding affinity to P-glycoprotein (unknown origin); format: ADME; details: human
[3] = AUC in Sprague-Dawley rat at 15 mg/kg, po administered via gavage by LC/MS/MS analysis; format: ADME, organism-based; parameters: dose 15 mg/kg, route oral; details: plasma
[4] = system: Homo sapiens; test: Cardiovascular toxicity in healthy human assessed as mild bradycardia at 120 mg, po by electrocardiography; format: organism-based; details: in vivo
[5] = system: Hepatitis C virus; test: Antiviral activity against Hepatitis C virus genotype 1b Con1 after 4 days by cell-based replicon assay; format: functional, organism-based, Hepacivirus hominis; details: isolate Con1, 96 h
[6] = Ratio of drug level in liver to plasma in Sprague-Dawley rat at 15 mg/kg, po administered via gavage measured after 24 hrs by LC/MS/MS analysis; format: ADME, organism-based; parameters: dose 15 mg/kg, route oral
How it was run: (§1)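 Single oral dose (dog 14 mg/kg, rat 15 mg/kg), with liver and plasma sampled 24 h post-dose. Plasma was precipitated with two volumes of ACN containing internal standard and centrifuged. Tissue was weighed and homogenized in 2 volumes of 20% Hanks buffer/80% ACN. LC/MS/MS used a C18 column at 60 °C, ammonium formate/formic acid water–methanol gradient, and SRM detection. LLQ was 5 nM. Ratio is liver over plasma level.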

[7] = Oral bioavailability in Beagle dog by LC/MS/MS analysis; format: ADME, organism-based, Canis lupus familiaris; details: in vivo
[8] = Oral bioavailability in cynomolgus monkey at 3 mg/kg administered via gavage by LC/MS/MS analysis; format: ADME, organism-based, Macaca fascicularis; details: in vivo
[9] = system: Bovine viral diarrhea virus 1; test: Antiviral activity against Bovine viral diarrhea virus; format: functional, organism-based
[10] = Oral bioavailability in Sprague-Dawley rat at 15 mg/kg administered via gavage by LC/MS/MS analysis; format: ADME, organism-based; details: in vivo
[11] = system: Homo sapiens; test: Cardiovascular toxicity in healthy human assessed as PR-interval prolongation at 120 mg, po by electrocardiography; format: organism-based; details: in vivo
[12] = system: Salmonella typhimurium; test: Mutagenicity in Salmonella typhimurium by Ames test; format: toxicity, organism-based; details: salmonella enterica subsp. enterica serovar typhimurium
[13] = system: Canine parainfluenza virus; test: Antiviral activity against Canine parainfluenza virus; format: functional
[14] = Apparent terminal half life in Sprague-Dawley rat at 5 mg/kg, iv by LC/MS/MS analysis; format: ADME, organism-based; parameters: dose 5 mg/kg, route intravenous; details: in vivo, read-out: betat1/2(app) (converted)
[15] = AUC in intraduodenally dosed Sprague-Dawley rat plasma measured over 4 hrs by LC/MS/MS analysis; format: ADME, organism-based; parameters: time < 4 hr, route intraduodenal; details: Sprague-Dawley, plasma
How it was run: (§2)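 Abbreviated rat screen: surgically prepared rats were dosed intraduodenally. Plasma was sampled over 4 h, and liver was collected at the 4 h end point. Plasma was precipitated with two volumes of ACN plus internal standard. Liver was weighed and homogenized in 2 volumes of 20% Hanks buffered salt solution/80% ACN. Both were quantified by LC/MS/MS.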

[16] = system: Homo sapiens; test: Cardiovascular toxicity in Hepatitis C virus genotype 1 infected human assessed as junctional rhythm disturbances at 120 mg, po by electrocardiography; format: organism-based; details: in vivo
[17] = Cytotoxicity against human HuH7 cells; format: cell-based; details: Huh-7 cells
[18] = Drug uptake into Sprague-Dawley rat hepatocytes by silicone oil layer method; format: ADME, cell-based, Hepatocyte
[19] = system: Liver; test: Drug uptake in intraduodenally dosed Sprague-Dawley rat liver measured per gm of tissue over 4 hrs by LC/MS/MS analysis; format: ADME, organism-based; details: in vivo, other; how it was run: as §2
[20] = Terminal half life in po dosed human; format: ADME, organism-based; details: in vivo, read-out: beta t1/2 (converted)
[21] = Genotoxicity in micronucleus (unknown origin)
[22] = system: Human immunodeficiency virus; test: Antiviral activity against Human immunodeficiency virus; format: functional, organism-based
[23] = Drug uptake into human hepatocytes by silicone oil layer method; format: ADME, cell-based, Hepatocyte
[24] = Tmax in po dosed human; format: ADME, organism-based; details: in vivo
[25] = Half life in rat liver microsomes at 3 uM by LC/MS/MS analysis; format: ADME
How it was run: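 Pooled liver microsomes were run in triplicate per species. Each incubation held 3 μM test compound in 0.1 M potassium phosphate pH 7.4 at 37 °C, with 0.9 mg/mL microsomal protein, 0.033 mM MgCl2 and an NADPH-regenerating system. Proteins were precipitated with two volumes of ACN containing internal standard, and supernatants were analysed by LC/MS/MS.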

[26] = Drug uptake into dog hepatocytes by silicone oil layer method; format: ADME, cell-based, Canis lupus familiaris, Hepatocyte
[27] = system: Hepatitis C virus; test: Antiviral activity against Hepatitis C virus genotype 1a H77 assessed as inhibition of HCV replicon-encoded Renilla luciferase reporter activity after 4 days by cell-based HCV replicon assay; format: functional, organism-based, Hepacivirus hominis; details: genotype 1a H77, 96 h
[28] = Ratio of drug level in liver to plasma in Beagle dog at 14 mg/kg, po measured after 24 hrs by LC/MS/MS analysis; format: ADME, organism-based, Canis lupus familiaris; parameters: dose 14 mg/kg, route oral; how it was run: as §1
[29] = system: Homo sapiens; test: Cardiovascular toxicity in healthy human assessed as junctional rhythm disturbances at 120 mg, po by electrocardiography; format: organism-based; details: in vivo
[30] = biological target: Cytochrome P450 3A4 (Homo sapiens, UniProt P08684); test: Inhibition of CYP3A4 (unknown origin); format: ADME
[31] = system: Homo sapiens; test: Cardiovascular toxicity in Hepatitis C virus genotype 1 infected human assessed as PR-interval prolongation at 120 mg, po by electrocardiography; format: organism-based; details: in vivo
[32] = system: Hepatitis C virus; test: Antiviral activity against Hepatitis C virus genotype 1 infected in human assessed as reduction in plasma viral load administered orally measured after 12 hrs; format: functional, organism-based; details: Hepacivirus hominis
How it was run: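 HCV genotype 1-infected subjects received single oral doses of 10, 60 or 120 mg. Plasma HCV RNA was followed, and mean log10 reduction in viral load was read 12 h after dosing.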

Chain of Cytochrome P450 3A4 (P08684 whole entry): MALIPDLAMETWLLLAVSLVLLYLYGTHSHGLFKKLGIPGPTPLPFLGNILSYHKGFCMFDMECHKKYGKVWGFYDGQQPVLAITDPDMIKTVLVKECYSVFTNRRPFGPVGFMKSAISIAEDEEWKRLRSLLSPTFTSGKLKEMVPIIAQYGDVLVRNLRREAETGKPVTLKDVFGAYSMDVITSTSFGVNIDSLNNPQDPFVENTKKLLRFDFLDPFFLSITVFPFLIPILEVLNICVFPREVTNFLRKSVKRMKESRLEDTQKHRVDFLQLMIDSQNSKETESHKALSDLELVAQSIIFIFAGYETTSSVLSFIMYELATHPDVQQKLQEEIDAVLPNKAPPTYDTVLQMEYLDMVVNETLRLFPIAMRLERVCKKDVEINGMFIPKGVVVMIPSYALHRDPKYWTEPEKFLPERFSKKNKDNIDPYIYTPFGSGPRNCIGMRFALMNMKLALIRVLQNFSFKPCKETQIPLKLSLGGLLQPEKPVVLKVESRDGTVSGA

C=C[C@@H]1C[C@]1(NC(=O)[C@@H]1C[C@@H](Oc2nccc3cc(OC)ccc23)CN1C(=O)[C@@H](NC(=O)OC(C)(C)C)C(C)(C)C)C(=O)NS(=O)(=O)C1CC1
Activity [1]: Toxic
Activity [2]: Active
AUC [3]: 14.1 µM·h
Activity [4]: Toxic
pEC50 [5]: 8.55
Kp at 24 h [6]: 136
bioavailability [7]: 51%
bioavailability [8]: < 1%
Activity [9]: inactive
bioavailability [10]: 18%
Activity [11]: Toxic
Activity [12]: Non-toxic
Activity [13]: inactive
half-life [14]: 4.4 h
AUC at 4 h [15]: 10.4 µM·h
Activity [16]: Toxic
CC50 [17]: > 100000 nM
Km [18]: 1.4 µM
Drug uptake [19]: 64710 ng
half-life [20]: 4 h
Activity [21]: Non-toxic
Activity [22]: inactive
Km [23]: 1.4 µM
Tmax [24]: 1.5 h
half-life at 3 µM [25]: > 1 h
Km [26]: 1.4 µM
pEC50 [27]: 8.08
Kp at 24 h [28]: 75
Activity [29]: Toxic
pIC50 [30]: 5.70
Activity [31]: Toxic
Activity [32]: Dose-dependent effect

Reference: ChEMBL document CHEMBL3124900, “Discovery and early clinical evaluation of BMS-605339, a potent and orally efficacious tripeptidic acylsulfonamide NS3 protease inhibitor for the treatment of hepatitis C virus infection” (J Med Chem, 2014)
